Hits are enriched below; roughly 2.9% of the tested compounds scored in any of these assays.
hiPSC survival – increases survival of single human iPS cells | 0.044% of 360,000 active | hiPSC single-cell survival, ATPlite luminescence; 100% = ROCK inhibitor wells, 0% = DMSO | survival enhancement, % at 20 µM; in the data active = survival enhancement above about 18%;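 note: cells exposed to compounds for 16 hours before the ATP read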
PG9 binder – PG9 antibody binding by small molecule; 0.43% of 360,000 active; inhibition, % at 6.7 µM; AID 624416; TR-FRET gp120-PG9 antibody binding; in the data active = inhibition above about 8.5%
TAG inh – reduces triacylglycerol accumulation in H9c2 cells | Nile Red lipid (TAG) fluorescence; cells loaded with 200 µM oleic acid | inhibition, % at 12.5 µM | 0.66% of 230,000 active | AID 651582;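 active = pattern-corrected inhibition of lipid staining of at least 50% with the nuclear-stain viability signal not falling by more than 50%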;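 note: 0% = DMSO wells and 100% = triacsin C control wells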
T cruzi repl – T. cruzi replication inhibition; inhibition, % (test concentration not listed); 1.4% of 300,000 active; T. cruzi beta-gal in NIH3T3, luminescence, 90 h;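 active = mean inhibition across valid replicates above about 55%, limit read from the data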;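 note: signal also drops with host cell toxicity which is not excluded here; 0% = plate median of DMSO wells and 100% = zero luminescence signal; higher percent means less beta-gal luminescence so fewer parasites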
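assay system = mouse NIH/3T3 fibroblasts infected with β-gal-expressing T. cruzi Tulahuen C4 | input = 5,000 NIH/3T3 host cells per well | buffer or medium = DMEM plus 2% FBS | timing = 3 h host attachment, then at least 90 h co-culture | measured by = GalScreen luminescence, 60 min | evaluation = luminescence reflecting intracellular parasite burden, expressed as percent inhibition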
MIN6 prolif – induces beta-cell replication in MIN6 cells. 0.29% of 330,000 active. AID 2380. proliferation, % at 10 µM. MIN6 cells proliferation, ATPlite luminescence, 48 h; cells starved in 0.2% serum; 100% = growth in 10% serum;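 active = compounds whose signal lies at least 3.5 SD above the mean of all wells on their plate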;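 note: 0% = DMSO-treated cells in low-serum medium and 100% = 10% serum control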
Rev-erbA mod – modulators of human Rev-erb alpha DNA binding; P20393; Rev-erbα–FITC-DNA binding, fluorescence polarization, 90 min; activity, % at 10 µM; 0.79% of 370,000 active; AID 1259318;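 active = activity above about 14%, limit read from the data; passing the limit was not always enough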;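 note: 0% = DMSO wells with 35 nM protein and 100% = DMSO wells with 750 nM protein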
Target sequence (P20393 whole entry, looked up): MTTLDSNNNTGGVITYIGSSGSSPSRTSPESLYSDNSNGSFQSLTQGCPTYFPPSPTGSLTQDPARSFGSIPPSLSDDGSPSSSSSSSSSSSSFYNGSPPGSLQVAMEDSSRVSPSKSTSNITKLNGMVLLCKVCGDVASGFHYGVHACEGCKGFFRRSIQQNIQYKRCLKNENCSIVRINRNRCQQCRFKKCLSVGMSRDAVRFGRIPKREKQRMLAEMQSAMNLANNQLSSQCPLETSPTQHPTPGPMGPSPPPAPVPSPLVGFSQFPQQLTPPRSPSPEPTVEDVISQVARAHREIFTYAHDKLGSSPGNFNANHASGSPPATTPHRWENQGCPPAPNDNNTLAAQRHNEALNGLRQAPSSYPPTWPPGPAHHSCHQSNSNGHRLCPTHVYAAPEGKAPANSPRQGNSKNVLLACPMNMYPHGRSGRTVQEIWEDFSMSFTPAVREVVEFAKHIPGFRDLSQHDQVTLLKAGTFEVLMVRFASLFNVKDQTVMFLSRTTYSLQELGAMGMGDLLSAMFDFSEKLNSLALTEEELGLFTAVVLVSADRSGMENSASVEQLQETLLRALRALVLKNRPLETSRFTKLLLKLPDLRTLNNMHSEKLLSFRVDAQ
NR1D1 mod conf – Rev-erb alpha (human) modulation, hit confirmation; Rev-erb alpha FITC-DNA binding, fluorescence polarization, 90 min; 61% of 3,000 active; shares compounds with Rev-erbA mod; activation, % at 25 µM; AID 1259319;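 active = activation at or above a set limit, or at least 3 SD above the negative control mean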;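 note: 0% = 35 nM protein with DMSO and 100% = 750 nM protein high control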
RORg DNA counter – counter-screen for Rev-erb alpha modulators: RORgamma DNA binding; purified RORgamma protein-FITC-DNA binding, fluorescence polarization; 8% of 910 active; shares compounds with Rev-erbA mod; IC50, µM; AID 1259320;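 active = Compounds whose fitted half-maximal concentration for disrupting protein-DNA binding is below 10 micromolar; the record names Rev-erb in its text, so the target is in doubt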
Active calls of the source: *; i = inactive; · = no result given.

SMILES | hiPSC survival | PG9 binder | TAG inh | T cruzi repl | MIN6 prolif | Rev-erbA mod | NR1D1 mod conf | others
Cc1ccc(NC(=O)O/N=C/c2c(C)nn(C(C)(C)C)c2C)cc1Cl | -1 | 1 | -13 | 9 | -5 | -1 | ·
CCc1ccc2n(-c3ccc(OC)cc3)c([S-])c(C(=O)Nc3cc(C)cc(C)c3)[n+]2c1 | 0 | 2 | 8 | 4 | -4 | 90* | 113* | RORg DNA counter=i
COCCNc1nc2c(-c3cccc(C(F)(F)F)c3)nnn2c2ccccc12 | 1 | -2 | · | -8 | 1 | 52* | 18*
CCOC(=O)CSc1nc(N)c(C#N)c(-c2cccs2)c1C#N | -1 | 0 | 13 | -1 | -2 | 16* | 21*
COc1ccc2c(-c3ccccc3)cc(SC(C)C(N)=O)nc2c1 (stereo unspecified) | 0 | 1 | 31 | 5 | -2 | 19* | 18*
Cc1ccc(S(=O)(=O)N2CCN(C(=O)CNC(=O)c3sc4ccccc4c3Cl)CC2)cc1 | 0 | 0 | -21 | 3 | 0 | 23* | 5
Cc1ccccc1C(=O)NNC1=NCCC1 | -1 | 4 | · | -13 | -2 | -1 | ·
O=C(O)Cn1nnn(-c2ccccc2)c1=S | 6 | -2 | -8 | -1 | 6 | 1 | ·
O=C(c1ccc(Cl)nc1)c1cccs1 | · | · | · | -15 | 0 | · | ·
CC1CCN(C(=O)c2cc3c(=O)n4ccccc4nc3s2)CC1 | 1 | -1 | · | 5 | -2 | 6 | ·
N#C/C(=C/c1ccc(N2CCOCC2)o1)C(=O)Nc1ccccc1 | -1 | -16 | -21 | -1 | · | 53* | 26*
COC(=O)c1c(NC(=O)c2ccc(N(C)S(=O)(=O)c3ccc(C)cc3)cc2)sc2c1CCCC2 | 1 | -1 | · | 6 | 0 | 34* | 15
FC(F)(F)c1cc(CCN2C(=S)NC[C@@H]2Cc2ccccc2)cc(C(F)(F)F)c1 | 0 | -1 | -1 | 9 | -8 | 8 | ·
CCCn1c(/C=C/c2ccccc2)nc2ccccc21 | -3 | 1 | · | · | -4 | 0 | ·
CCc1noc(C)c1C(=O)Nc1nc(-c2ccc(Cl)cc2Cl)c(C)s1 | 1 | 4 | 38 | 8 | -3 | 32* | 25*
O=C(Cn1nnc2c(cnn2-c2ccccc2)c1=O)NCc1cccs1 | 0 | -2 | 0 | -6 | 0 | -6 | ·
Cc1ccc(C2(c3ccccc3)NC(=O)N(CC(=O)NC3CCCCC3)C2=O)cc1C (stereo unspecified) | 0 | 1 | 11 | · | -6 | -1 | ·
O=c1[nH]c2ccc(Cl)cc2c(-c2ccccc2)c1N1CCN(CCO)CC1 | -2 | 2 | · | 16 | -6 | -5 | ·
c1ccc(C2[C@H]3CN(Cc4cccnc4)[C@H](c4ccccc4)C34CC2(c2ccccc2)C4)cc1 (stereo partly specified) | 0 | 1 | -1 | 36 | -8 | 6 | ·
COc1ccc(-c2nc3c(c(=O)c4ccccc4n3C)c(=O)n2Cc2ccccc2)cc1 | 5 | 1 | -6 | 20 | -2 | 48* | 50* | RORg DNA counter=>40
Cc1cc(C)c2cc(C#N)c(SCC(=O)Nc3cc(C)on3)nc2c1 | 0 | 2 | · | 12 | 0 | 105* | 49* | RORg DNA counter=>40
COc1cccc(C(=O)Nc2ccc(-c3nc4ccccc4o3)c(O)c2)c1 | 1 | 2 | · | 19 | -3 | 85* | 64* | RORg DNA counter=>40
N#Cc1c(NC(=O)CSc2nc3c(c(C(F)(F)F)n2)CCc2ccccc2-3)sc2c1CCCC2 | 5 | 1 | · | 2 | -3 | 40* | 23*
O=C(CSc1nc2ccccc2nc1N1CCCCC1)NCc1ccc(Cl)cc1Cl | · | · | · | · | · | 47* | 41* | RORg DNA counter=>40
N#C/C(=N\Nc1ccc([N+](=O)[O-])cc1)C(N)=S | 0 | -6 | 1 | 9 | -4 | 35* | 29*
SMILES | hiPSC survival | PG9 binder | TAG inh | T cruzi repl | MIN6 prolif | Rev-erbA mod | NR1D1 mod conf | others
CCc1nnc(NC(=O)CSc2nc(C)cc(C)c2C#N)s1 | -1 | 0 | -10 | -1 | -5 | 5 | ·
CC(=O)Nc1cccc(NC(=O)CSc2nc(C)c(C)c(C)c2C#N)c1 | 4 | 1 | · | -7 | -1 | -6 | ·
CCOc1ccc(-c2nnc3ccc(SCC(=O)Nc4nc5ccc(C)cc5s4)nn23)cc1 | 1 | 2 | · | 12 | 0 | 34* | 34* | RORg DNA counter=>40
CC(C)c1ccc(NC(=O)C2CCN(S(C)(=O)=O)CC2)cc1 | -2 | 0 | 2 | -10 | 0 | -3 | ·
CCN1C(=O)C(=CC=CN(C)c2ccccc2)SC1=S | 3 | -2 | -60 | · | · | 42* | 46* | RORg DNA counter=>40
CSc1cc(-c2ccccc2)n(C)c(=O)c1C#N | 0 | -1 | 5 | 9 | -3 | 9 | ·
Cn1nnnc1SCC(=O)NCc1ccc2c(c1)OCO2 | -1 | 2 | 10 | -9 | 0 | 8 | ·
COc1ccc(-c2cc3nc[nH]c(=O)c3s2)cc1 | -6 | 1 | -20 | -1 | -5 | 42* | 15
COCCn1nnnc1C(c1ccccn1)N1CCN(c2cc(Cl)ccc2C)CC1 (stereo unspecified) | -1 | 0 | 12 | -3 | -2 | -5 | ·
COc1ccc(NC(=O)CSc2nc(N)c(C#N)cc2C#N)cc1 | 0 | 2 | · | -23 | -1 | 61* | 65* | RORg DNA counter=>40
Cc1ccc(-c2nc3ccccc3s2)cc1NC(=O)c1cc(-n2cnnc2)ccc1Cl | -1 | 4 | · | -9 | -2 | 33* | 32* | RORg DNA counter=>40
Cc1c(N=C2N=C(NC(=O)c3cccs3)c3ccccc32)c(=O)n(-c2ccccc2)n1C | 1 | 0 | -6 | 27 | -6 | 18* | 16
CCn1cc(C(=O)NCCc2ccccc2C)c(=O)c2ccc(C)nc21 | 0 | -2 | -6 | -8 | 0 | 44* | 52* | RORg DNA counter=3.8*
N=C(c1ccc([N+](=O)[O-])cc1)N1CCCCC1 | 2 | 0 | 6 | 1 | 3 | -4 | ·
C=C(C)CSc1nc(N)c2c(C)c(C)sc2n1 | -1 | 1 | · | 1 | -1 | 26* | 26*
COc1cc(Cl)c(C)cc1NC(=O)COc1cc(C)nc(C(C)C)n1 | 0 | 2 | 12 | 3 | -3 | 0 | ·
COc1ccccc1NC(=O)CN1C(=O)NC(C)(C)C1=O | 4 | -2 | · | -5 | -1 | 1 | ·
CN(C)c1ccc(N=Nc2ccccc2C(=O)OCC(=O)N(C)c2ccccc2)cc1 | -1 | -2 | · | 15 | -5 | 22* | 23*
CCc1nc2oc3ccc(C)cc3c(=O)c2cc1C(=O)OC | -1 | -2 | · | -14 | · | 30* | 27*
CCCc1cc(=O)oc2cc(C)cc(OC(C)C(=O)NCc3ccncc3)c12 (stereo unspecified) | 0 | -2 | · | 4 | 3 | 23* | 21*
Cc1onc(-c2c(F)cccc2Cl)c1C(=O)Nc1sc2c(c1C#N)CCC(C(C)(C)C)C2 (stereo unspecified) | -3 | -2 | 20 | 53 | -5 | 27* | 20*
CC(=O)/C(=C/N(C)C)C(=O)Nc1ccc(Cl)cc1Cl | -1 | -3 | 3 | 11 | -2 | -5 | ·

Source: PubChem
